Assay results as given in paper PMC3944088 (ACS chemical biology, 2013).
Values belong to the molecule of their own block, whether it stands above or below them.

Columns and labels:
c-MET [1] = assay: Total c-MET levels in A549 cells; assay type: cell-based
Method in brief: (§1)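 A549 cells were treated with the test compound or the reference pan-GSK3 inhibitor BIO (concentrations in μM), then lysates were immunoblotted for PARP-1 cleavage and total c-MET. In parallel, GSK3α and GSK3β were knocked down by siRNA, each alone, both combined, or with one siRNA targeting both, against a non-targeting control. These cells were blotted 72 hours post-transfection.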

A549 cells [2] = assay: Apoptosis by PARP-1 cleavage in A549 cells; assay type: cell-based
Method in brief: as §1

A549 NSCLC cells = assay: Cell viability of A549 NSCLC cells with GSK3 inhibitors; assay type: cell-based
Method in brief: (§2)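 Viability read by ATP-based luminescence (CellTiter-Glo) after exposure of lung cancer cell lines to the test compound. For the GSK3 comparison in A549 cells, the known pan-GSK3 inhibitors BIO and LiCl were run alongside. Enantiomers were compared in A549 and H1648 cells.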

[3] = system: A549, H23 and H1648 NSCLC cell lines; assay: Dose-response inhibition of cellular viability in NSCLC cell lines; assay type: cell-based; details: for activity in inhibition of cellular viability (dose-response): A549, H23, H1648 NSCLC cell lines
Method in brief: as §2

[4] = system: panel of 24 KRAS-mutant and wild-type lung cancer cell lines; assay: Cell viability screen across a panel of 24 lung cancer cell lines; assay type: cell-based; details: 0.5 and 2.5 μM
Method in brief: as §2

c-MET [5] = target: T1, c-MET (Homo sapiens, UniProt P08581); assay: c-MET autophosphorylation in A549 cells; assay type: cell-based; details: 30 minute treatment, 250 nM for crizotinib, PHA-665752, PF-04217903
T1 sequence (P08581 25-1390): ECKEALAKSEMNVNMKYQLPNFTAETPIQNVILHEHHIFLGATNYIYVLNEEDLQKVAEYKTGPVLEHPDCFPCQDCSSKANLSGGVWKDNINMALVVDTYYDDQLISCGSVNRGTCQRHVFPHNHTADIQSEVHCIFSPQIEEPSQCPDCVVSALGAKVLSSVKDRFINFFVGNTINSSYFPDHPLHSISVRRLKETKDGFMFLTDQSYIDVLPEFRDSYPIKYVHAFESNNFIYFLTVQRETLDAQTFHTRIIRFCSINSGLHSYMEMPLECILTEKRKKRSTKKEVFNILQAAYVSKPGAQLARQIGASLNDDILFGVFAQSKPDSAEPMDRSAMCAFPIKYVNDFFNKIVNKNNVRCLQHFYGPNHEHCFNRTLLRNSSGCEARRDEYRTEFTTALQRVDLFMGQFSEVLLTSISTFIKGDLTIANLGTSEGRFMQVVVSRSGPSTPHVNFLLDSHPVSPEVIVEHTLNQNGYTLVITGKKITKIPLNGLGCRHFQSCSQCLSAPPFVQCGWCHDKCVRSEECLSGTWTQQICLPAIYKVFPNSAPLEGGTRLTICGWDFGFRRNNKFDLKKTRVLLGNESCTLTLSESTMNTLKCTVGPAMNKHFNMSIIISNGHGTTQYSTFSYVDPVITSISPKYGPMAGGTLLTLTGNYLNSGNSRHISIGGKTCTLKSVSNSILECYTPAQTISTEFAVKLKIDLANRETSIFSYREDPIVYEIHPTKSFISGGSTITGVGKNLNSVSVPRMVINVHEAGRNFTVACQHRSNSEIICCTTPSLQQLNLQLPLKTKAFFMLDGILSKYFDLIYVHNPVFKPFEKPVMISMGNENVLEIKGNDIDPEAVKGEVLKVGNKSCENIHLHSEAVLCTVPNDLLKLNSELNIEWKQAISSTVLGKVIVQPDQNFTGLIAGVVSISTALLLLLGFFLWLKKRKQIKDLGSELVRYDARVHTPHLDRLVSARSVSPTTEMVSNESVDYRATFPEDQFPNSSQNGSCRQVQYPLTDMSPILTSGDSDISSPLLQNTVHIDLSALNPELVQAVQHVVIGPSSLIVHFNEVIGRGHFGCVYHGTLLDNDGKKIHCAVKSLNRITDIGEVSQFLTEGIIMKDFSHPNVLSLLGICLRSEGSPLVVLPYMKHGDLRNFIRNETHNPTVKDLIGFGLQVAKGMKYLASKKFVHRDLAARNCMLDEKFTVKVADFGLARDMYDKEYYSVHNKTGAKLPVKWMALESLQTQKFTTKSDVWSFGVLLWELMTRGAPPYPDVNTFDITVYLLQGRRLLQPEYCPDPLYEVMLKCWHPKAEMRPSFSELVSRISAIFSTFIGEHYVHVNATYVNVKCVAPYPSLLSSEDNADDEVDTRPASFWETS

GSK3α = GSK3α (Homo sapiens, UniProt P49840); assay: In vitro kinase inhibition assay GSK3α; assay type: biochemical; details: Millipore and Reaction Biology platforms
GSK3α, sequence (P49840 whole entry): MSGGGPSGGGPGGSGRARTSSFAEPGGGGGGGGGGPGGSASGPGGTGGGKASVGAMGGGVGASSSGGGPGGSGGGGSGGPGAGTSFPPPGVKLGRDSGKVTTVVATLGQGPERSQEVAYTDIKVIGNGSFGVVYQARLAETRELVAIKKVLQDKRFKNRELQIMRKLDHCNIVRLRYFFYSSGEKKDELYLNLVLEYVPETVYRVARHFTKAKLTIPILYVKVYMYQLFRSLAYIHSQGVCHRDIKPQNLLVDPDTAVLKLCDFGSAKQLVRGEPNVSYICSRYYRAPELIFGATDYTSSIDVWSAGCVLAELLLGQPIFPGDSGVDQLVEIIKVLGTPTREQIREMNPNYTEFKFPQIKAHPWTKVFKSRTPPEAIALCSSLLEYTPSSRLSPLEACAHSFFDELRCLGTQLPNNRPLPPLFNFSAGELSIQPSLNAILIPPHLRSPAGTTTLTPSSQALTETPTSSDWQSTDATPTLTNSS

GSK3β = GSK3β (Homo sapiens, UniProt P49841); assay: In vitro kinase inhibition assay GSK3β; assay type: biochemical; details: Millipore and Reaction Biology platforms
GSK3β, sequence (P49841 whole entry): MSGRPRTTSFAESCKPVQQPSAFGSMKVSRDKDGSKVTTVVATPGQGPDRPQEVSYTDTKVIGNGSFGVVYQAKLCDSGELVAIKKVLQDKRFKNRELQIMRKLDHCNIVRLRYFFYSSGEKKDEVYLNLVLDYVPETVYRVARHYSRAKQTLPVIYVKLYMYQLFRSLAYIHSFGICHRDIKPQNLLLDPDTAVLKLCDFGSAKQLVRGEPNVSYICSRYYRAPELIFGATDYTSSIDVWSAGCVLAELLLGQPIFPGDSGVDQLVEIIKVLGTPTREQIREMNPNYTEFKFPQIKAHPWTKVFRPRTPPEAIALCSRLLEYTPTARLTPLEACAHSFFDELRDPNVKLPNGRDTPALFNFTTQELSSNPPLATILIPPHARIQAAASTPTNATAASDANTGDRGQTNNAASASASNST

c-MET [6] = target: T1, c-MET; details: reported ref 8, 17; cited from earlier work
[7] = system: RS4;11 MLL-rearranged leukemia cells; assay: Viability of RS4; assay type: cell-based; details: RS4;11 cells
[8] = system: MV-4–11 and RS4;11 MLL-rearranged leukemia cells; assay: β-catenin stabilisation and cell cycle in MLL-rearranged leukemia cells; assay type: cell-based
β-catenin = assay: Total β-catenin levels in A549 cells; assay type: cell-based; details: A549 cells after treatment
c-MET [9] = target: T1, c-MET; assay: In vitro kinase inhibition c-MET; assay type: biochemical
[10] = system: MV-4–11 MLL-rearranged leukemia cells; assay: Viability of MV-4–11 MLL-rearranged leukemia cells; assay type: cell-based; details: MV-4–11 cells
A549 cells [11] = assay: Cell cycle analysis in A549 cells; assay type: cell-based

Structure (SMILES): O=C1Nc2cc(Br)ccc2/C1=C1/Nc2ccccc2/C1=N\O [BIO]
c-MET levels upon treatment (c-MET [1]): decreased c-MET levels
apoptosis indicated by PARP-1 cleavage (A549 cells [2]): able to induce apoptosis in A549 cells, albeit slightly delayed
antiproliferative activity in A549 cells (A549 NSCLC cells): showed antiproliferative activity

Structure (SMILES): [Cl-].[Li+] [LiCl]
antiproliferative activity in A549 cells (A549 NSCLC cells): showed antiproliferative activity
potency range of antiproliferative activity (A549 NSCLC cells): low millimolar activity

Structure (SMILES): OCCn1cc(-c2cnc3nnn(Cc4ccc5ncccc5c4)c3n2)cn1 [PF-04217903]
activity in inhibition of cellular viability (dose-response) [3]: no measurable
effect on cellular viability across lung cancer cell line panel [4]: no significant effects

inhibition of c-MET autophosphorylation (c-MET [5]): effectively inhibited
Structure (SMILES): Cc1[nH]c(/C=C2\C(=O)Nc3ccc(S(=O)(=O)Cc4c(Cl)cccc4Cl)cc32)c(C)c1C(=O)N1CCC[C@@H]1CN1CCCC1 [PHA-665752]

Structure (SMILES): COc1cc2nccc(Oc3ccc(NC(=O)C4(C(=O)Nc5ccc(F)cc5)CC4)cc3)c2cc1OC [cabozantinib]
effect on cellular viability across lung cancer cell line panel [4]: no significant effects

Structure (SMILES): O=C1NC(=O)[C@H](c2cn3c4c(cccc24)CCC3)[C@H]1c1c[nH]c2ccccc12 [compound 7, (+)-3S,4S-tivantinib]
IC50 for inhibition of GSK3α in vitro kinase activity (GSK3α): significantly weaker inhibitor
IC50 for inhibition of GSK3β in vitro kinase activity (GSK3β): significantly weaker inhibitor
activity in (−)-tivantinib-sensitive cell lines (cellular viability) ([3]; A549 and H1648 cells, compared with (−)-tivantinib): substantially weaker activity
activity against c-MET (c-MET [6]): inactive

Structure (SMILES): C[C@@H](Oc1cc(-c2cnn(C3CCNCC3)c2)cnc1N)c1c(Cl)ccc(F)c1Cl [crizotinib]
activity in inhibition of cellular viability (dose-response) [3]: only weak activity
effect on cellular viability across lung cancer cell line panel [4]: no significant effects

IC50 for inhibition of GSK3α in vitro kinase activity (GSK3α): upper nanomolar range
IC50 for inhibition of GSK3β in vitro kinase activity (GSK3β): upper nanomolar range
inhibition of c-MET (in vitro kinase) (c-MET [9]): only weakly inhibited
inhibition of c-MET autophosphorylation (c-MET [5]): essentially no effect
IC50 ([3]; read-out: IC50 for inhibition of cellular viability): ~500 nM
Structure (SMILES): O=C1NC(=O)[C@@H](c2cn3c4c(cccc24)CCC3)[C@@H]1c1c[nH]c2ccccc12 [tivantinib]
c-MET levels upon treatment (c-MET [1]): decreased c-MET levels
inhibition of viability [7]: potently inhibited viability
cell cycle effect [8]: induced G1 cell cycle arrest
β-catenin stabilisation [8]: stabilized β-catenin
total β-catenin levels (β-catenin): increase in total β-catenin levels
apoptosis indicated by PARP-1 cleavage (A549 cells [2]): induce apoptosis
inhibition of viability [10]: potently inhibited viability
effect on cellular viability across lung cancer cell line panel [4]: inhibited the viability of the majority of these
cell cycle effect (A549 cells [11]): G2/M cell cycle arrest
